# Assay results from the RNAGym collection of RNA variant scans (doi:10.1002/anie.201605470).
# B1: Osa-1-4 twister ribozyme (parent)
# chain: CCGCCUAACACUGCCAAUGCCGGUCCCAAGCCCGGAUAAAAGUGGAGGGGGCGG
# Variants of: B1
# Experiment: self-cleavage, relative activity (ratio to wild type); higher = more cleavage; co-transcriptional
# Method in brief: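 In vitro transcription at 37 °C for 2 h allowed the twister ribozyme to cleave itself as it was made. Its 54-nucleotide Oryza sativa template had been synthesised with 97 % wild-type base and 1 % of each other base at the 48 positions downstream of the cleavage site. A template-switching oligonucleotide was used for reverse transcription, followed by PCR amplification and deep sequencing. Whether reads carried upstream sequence set the cleavage status, and relative activity is the fraction cleaved normalised to wild type.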
row,Variant,self-cleavage
1,A46C G30C,0.02
2,A46C G30U,0.02
3,A46C G34A,0.06
4,A46C G34C,0.05
5,A46C G34U,0.04
6,A46C G35A,0.06
7,A46C G35C,0.04
8,A46C G35U,0.05
9,A46C G42A,0.04
10,A46C G42C,0.04
11,A46C G42U,0.02
12,A46C G44A,0.05
13,A46C G44C,0.06
14,A46C G44U,0.06
15,A46C G45A,0.05
16,A46C G45C,0.03
17,A46C G45U,0.02
18,A46C G47A,0.04
19,A46C G47C,0.02
20,A46C G47U,0.04
21,A46C G48A,0.04
22,A46C G48C,0.03
23,A46C G48U,0.02
24,A46C G49A,0.04

row,Variant,self-cleavage
1,A46C G49C,0.03
2,A46C G49U,0.04
3,A46C G50A,0.1
4,A46C G50C,0.08
5,A46C G50U,0.09
6,A46C G51A,0.07
7,A46C G51C,0.04
8,A46C G51U,0.05
9,A46C G53A,0.07
10,A46C G53C,0.04
11,A46C G53U,0.08
12,A46C G54A,0.09
13,A46C G54C,0.08
14,A46C G54U,0.19
15,A46C U12A,0.05
16,A46C U12C,0.04
17,A46C U12G,0.03
18,A46C U18A,0.06
19,A46C U18C,0.06
20,A46C U18G,0.14
21,A46C U24A,0.02
22,A46C U24C,0.04
23,A46C U24G,0.01
24,A46C U37A,0.05

row,Variant,self-cleavage
1,A46C U37C,0.07
2,A46C U37G,0.09
3,A46C U43A,0.06
4,A46C U43C,0.05
5,A46C U43G,0.05
6,A46G,0.08
7,A46G A7C,0.02
8,A46G A7G,0.05
9,A46G A7U,0.01
10,A46G A8C,0.03
11,A46G A8G,0.04
12,A46G A8U,0.03
13,A46G C9A,0.03
14,A46G C9G,0.07
15,A46G C9U,0.03
16,A46G C11A,0.06
17,A46G C11G,0.04
18,A46G C11U,0.06
19,A46G C14A,0.03
20,A46G C14G,0.04
21,A46G C14U,0.03
22,A46G C15A,0.06
23,A46G C15G,0.04
24,A46G C15U,0.04

row,Variant,self-cleavage
1,A46G C20A,0.09
2,A46G C20G,0.04
3,A46G C20U,0.07
4,A46G C21A,0.07
5,A46G C21G,0.02
6,A46G C21U,0.09
7,A46G C25A,0.02
8,A46G C25G,0.02
9,A46G C25U,0.05
10,A46G C26A,0.03
11,A46G C26G,0.02
12,A46G C26U,0.04
13,A46G C27A,0.05
14,A46G C27G,0.04
15,A46G C27U,0.04
16,A46G C31A,0.01
17,A46G C31G,0.03
18,A46G C31U,0.05
19,A46G C32A,0.03
20,A46G C32G,0.07
21,A46G C32U,0.04
22,A46G C33A,0.04
23,A46G C33G,0.03
24,A46G C33U,0.06

row,Variant,self-cleavage
1,A46G C52A,0.1
2,A46G C52G,0.24
3,A46G C52U,0.09
4,A46G G13A,0.02
5,A46G G13C,0.02
6,A46G G13U,0.01
7,A46G G19A,0.05
8,A46G G19C,0.02
9,A46G G19U,0.04
10,A46G G22A,0.08
11,A46G G22C,0.02
12,A46G G22U,0.06
13,A46G G23A,0.05
14,A46G G23C,0.02
15,A46G G23U,0.03
16,A46G G30A,0.02
17,A46G G30C,0.01
18,A46G G30U,0.03
19,A46G G34A,0.06
20,A46G G34C,0.05
21,A46G G34U,0.05
22,A46G G35A,0.07
23,A46G G35C,0.05
24,A46G G35U,0.08

row,Variant,self-cleavage
1,A46G G42A,0.05
2,A46G G42C,0.04
3,A46G G42U,0.04
4,A46G G44A,0.05
5,A46G G44C,0.05
6,A46G G44U,0.07
7,A46G G45A,0.06
8,A46G G45C,0.03
9,A46G G45U,0.03
10,A46G G47A,0.06
11,A46G G47C,0.03
12,A46G G47U,0.06
13,A46G G48A,0.02
14,A46G G48C,0.03
15,A46G G48U,0.02
16,A46G G49A,0.03
17,A46G G49C,0.03
18,A46G G49U,0.03
19,A46G G50A,0.08
20,A46G G50C,0.06
21,A46G G50U,0.06
22,A46G G51A,0.05
23,A46G G51C,0.04
24,A46G G51U,0.05

row,Variant,self-cleavage
1,A46G G53A,0.07
2,A46G G53C,0.03
3,A46G G53U,0.07
4,A46G G54A,0.07
5,A46G G54C,0.06
6,A46G G54U,0.11
7,A46G U12A,0.05
8,A46G U12C,0.05
9,A46G U12G,0.07
10,A46G U18A,0.06
11,A46G U18C,0.07
12,A46G U18G,0.13
13,A46G U24A,0.04
14,A46G U24C,0.04
15,A46G U24G,0.02
16,A46G U37A,0.05
17,A46G U37C,0.08
18,A46G U37G,0.09
19,A46G U43A,0.06
20,A46G U43C,0.04
21,A46G U43G,0.12
22,A46U,0.08
23,A46U A7C,0.02
